# In the library only some 2.2% were active in any assay of this set; here they are far more common.
# S100A4 MyoIIA: inhibitors of S100A4-myosin IIA peptide binding, primary screen, biochemical, fluorescence polarization, TAMRA-MyoIIA peptide; Protein S100-A4 (Homo sapiens), P26447; inhibition, % at 10.7 µM; 0.14% of 360,000 active; AID 652163, 2013;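 active = mean inhibition of at least 70% across replicates, with every replicate also reaching that level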
# Target sequence (P26447 whole entry, looked up): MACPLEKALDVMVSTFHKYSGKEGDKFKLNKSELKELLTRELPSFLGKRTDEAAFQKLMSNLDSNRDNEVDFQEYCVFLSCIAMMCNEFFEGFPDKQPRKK
#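 Test system: S100A4 monomer protein; Medium: HEPES pH 7.2 with CaCl2, KCl, NaCl, DTT, Triton; Probe or stimulus: TAMRA-labelled myosin IIA heavy-chain peptide probe, 5 nM; Doses: one dose per compound; Times: polarization read 5 min after assay mix addition, stable 5–60 min; Benchmarks: neutral control DMSO, positive control TFP.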
# CFTR F508del cor: F508del CFTR correction, initial screen, CFBE line, single point; CFBE cells, YFP halide quenching; stimulated with forskolin plus potentiator P3; % fluorescence drop versus neutral controls; activity (quench increase), % at 7.58 µM; 0.36% of 350,000 active; AID 720511, 2013;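 active = mean added fluorescence quench of at least 8% versus neutral control, with both replicates also reaching 8%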;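 note: cells transiently co-express mutant CFTR-F508del with the halide-sensitive YFP; corrector assay measuring rescue of mutant channel to the surface after 24 h compound exposure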
# dFosB act: activators of delta FosB homodimer, primary screen, biochemical, fluorescence polarization, TAMRA-CDK5 oligo, single point. purified delta FosB; percent of positive-control signal above neutral wells. activation, % at 25 µM. 0.99% of 340,000 active. AID 493131, 2011;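 active = mean activation above about 17%, with every replicate also reaching it, limit read from the data, passing the limit was not always enough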
# Target sequence (P13346 whole entry, looked up): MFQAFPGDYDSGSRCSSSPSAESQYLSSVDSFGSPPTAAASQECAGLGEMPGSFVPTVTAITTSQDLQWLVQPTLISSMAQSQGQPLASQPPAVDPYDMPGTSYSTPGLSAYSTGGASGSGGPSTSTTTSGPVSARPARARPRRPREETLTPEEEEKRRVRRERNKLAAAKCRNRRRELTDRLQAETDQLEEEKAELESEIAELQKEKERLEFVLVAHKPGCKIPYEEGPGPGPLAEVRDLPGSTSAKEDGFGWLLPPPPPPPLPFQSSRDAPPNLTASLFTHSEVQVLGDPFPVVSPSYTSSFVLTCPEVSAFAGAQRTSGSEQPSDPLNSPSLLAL
# FGF22 binding: binders of human FGF22 protein, primary screen, FGF22 synaptogenesis inhibitor project, biophysical, thermal shift, single point. Fibroblast growth factor 22 (Homo sapiens), Q9HCT0. activity (Tm shift, normalised), % at 9.99 µM. 1.5% of 340,000 active. recombinant FGF22 thermal shift, SYPRO orange fluorescence; percent of sucrose octasulfate shift, DMSO zero. AID 651658, 2012;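 active = mean Tm shift, scaled 0 neutral to 100 positive control, at about 1.3% or above, every replicate too, limit read from the data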
# Target sequence (Q9HCT0 whole entry, looked up): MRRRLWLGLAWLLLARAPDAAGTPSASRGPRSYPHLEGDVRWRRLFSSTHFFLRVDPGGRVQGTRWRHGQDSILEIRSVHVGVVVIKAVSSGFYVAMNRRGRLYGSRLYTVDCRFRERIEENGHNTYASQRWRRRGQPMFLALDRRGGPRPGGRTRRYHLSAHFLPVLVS
# Numbers without * were called inactive; x = no result given.
SMILES,S100A4 MyoIIA,CFTR F508del cor,dFosB act,FGF22 binding
O=C(CCN1C(=O)/C(=C/c2ccccc2Cl)SC1=S)NNC(=O)c1ccccc1O,2.9,-0.4,37.2*,-0.4
N/C(=N\N=C/c1ccc(Br)cc1)N/N=C\c1ccc(Br)cc1,-5.5,1.4,0.7,0.2
O=C(CSCC(=O)Nc1nc(-c2ccc3c(c2)OCO3)cs1)Nc1nccs1,-1.3,0.0,-6.4,0.0
CC=Cc1ccc2n(c1=O)C[C@H]1[C@H](CO)[C@@H](C(=O)Nc3ccc(-c4ccccc4)cc3)N(CC)[C@@H]21 (mixture of isomers),-2.6,-0.8,x,-0.3
C/C=C/c1ccc([C@@H]2[C@@H](CO)N(C(=O)c3cnccn3)C23CN(C(=O)CC)C3)cc1,-3.2,-0.2,x,0.2
O=C(COC(=O)/C=C/c1cccc(C(F)(F)F)c1)Nc1cccc2ccccc12,x,x,4.8,x
COCCn1c(SCc2ccc(F)cc2)nc2ccccc2c1=O,0.6,-3.0,-7.8,-0.1
COc1ccc(CN=C2NN=C(c3cccc(OC)c3)CS2)cc1,-1.8,-1.0,-5.6,43.2*
O=C(CSc1ccc(Cl)cc1)NC(=O)c1ccccc1,-2.7,3.0,6.9,0.4
COc1cccc(NC(=O)N[C@H]2C=C[C@H](CC(=O)NCc3ccncn3)O[C@@H]2CO)c1,7.7,-4.2,x,0.8
N/C(=N\N=C/c1ccc(F)cc1)N/N=C\c1ccc(F)cc1,0.3,-15.2,25.9*,-0.1
O=C(CNC(=O)c1ccccc1Cl)N/N=C/c1ccc2c(c1)OCO2,-1.6,2.4,-5.0,-0.1
CN(C)Cc1cn(CC[C@H]2CC[C@@H](NC(=O)Nc3ccccc3F)[C@H](CO)O2)nn1,11.0,-1.8,x,-0.2
CCOc1ccc(NC(=O)CN(C)C(=O)c2cc([N+](=O)[O-])ccc2Sc2ccccc2)cc1OCC,-0.9,-3.7,-3.7,18.6*
CCOc1ccc(C(=O)N[C@H](C(=O)Nc2cccc(S(=O)(=O)N3CCCCC3)c2)C(C)C)cc1,-5.9,14.7*,-1.6,0.1
Cc1ccc(NC(=O)[C@H](NC(=O)[C@@H]2Cc3ccccc3CN2)c2ccccc2)c(C)c1,-2.6,-1.8,-6.9,-0.1
COc1ccc2c3c(n(C)c2c1)[C@H](CO)N(C(=O)C1CCCCC1)CC31CCN(C(=O)c2ccncc2)CC1,-0.2,2.8,x,-0.3
CC(=O)N1CCN(CC(=O)Nc2ccc(C)c(S(=O)(=O)N(C)C)c2)CC1,-0.5,2.0,-8.6,43.1*
O=C(CCC(=O)N1CCOc2ccc(Cl)cc21)N1CCN(c2ccccn2)CC1,6.2,8.3*,-4.3,-0.1
Cc1ccccc1Nc1nc(NCc2ccco2)c2ccccc2n1,1.6,-1.1,36.3*,-0.2
COc1ccc(-n2nc(C(=O)NCC(=O)NCC3COc4ccccc4O3)c3ccccc3c2=O)cc1 (configuration not stated),0.1,-4.3,-8.8,43.1*
O=C1COc2ccc(-c3n[nH]c(=O)c4ccccc34)cc2N1,4.7,2.6,-8.9,43.2*
C[C@H]1CN([C@@H](C)CO)C(=O)Cc2cc(NC(=O)CCC(F)(F)F)ccc2O[C@@H]1CN(C)C,107.5*,-0.8,x,-0.3
N#Cc1ccc(C(=O)N2CCN(S(=O)(=O)c3ccc(Br)s3)CC2)cc1,0.3,-5.5,0.6,43.8*
CCN1CCN(CCNC(=O)c2cc(Cl)c(NC(=O)C3=C(C)OCCS3)cc2OC)CC1,126.0*,1.7,-0.2,0.1
SMILES,S100A4 MyoIIA,CFTR F508del cor,dFosB act,FGF22 binding
O=C(CCN1CCCCC1)N[C@H]1CC[C@@H](CCNS(=O)(=O)c2ccc(Cl)cc2)O[C@H]1CO,82.4*,2.1,x,-0.6
NS(=O)(=O)c1ccc(CCNC(=O)c2ccc(Br)s2)cc1,0.1,2.1,-5.0,43.2*
CCOC(=O)c1ccc(N2CCOCC2)c(NC(=O)c2c(-c3ccccc3)noc2C)c1,3.6,15.8*,x,0.0
CC(=O)Nc1ccc(N2C(=O)CSC2c2cccc([N+](=O)[O-])c2)cc1 (configuration not stated),3.3,2.6,-2.3,43.6*
COc1ccc(N2c3ccccc3CN(Cc3ccccc3)CC2Cc2cc(OC)c(OC)c(OC)c2)cc1 (configuration not stated),-4.8,-4.8,x,43.6*
CC(C)n1cnc2c(Nc3cccc(Cl)c3)nc(NCCCO)nc21,-1.4,2.7,-3.5,-0.1
COc1ccccc1COC(=O)CN1C(=O)NC2(CCCCC2C)C1=O (configuration not stated),0.8,-0.1,-8.5,43.0*
Cn1c(CNC(=O)c2ccco2)nnc1SCC(=O)Nc1cccc(F)c1,-3.2,0.0,1.3,0.1
O=C(N=Nc1c(O)[nH]c2ccccc12)c1cc(-c2cccs2)[nH]n1,0.9,-0.5,70.7*,0.1
Nc1ccc2c(c1)C(=O)c1ccc(Cl)cc1-2,-3.3,1.3,0.9,0.8
Cc1c(Cl)c(=O)n2c(=O)c(Cl)c(C)n12,-5.4,0.1,-0.9,43.7*
Cc1ccc(NC(=O)CNC(=O)N2CC(=O)Nc3ccccc32)cc1F,-2.0,0.4,-7.6,-0.3
COC(c1ccccc1)c1nnc(CCC(=O)NCCCc2ccccc2)o1 (configuration not stated),2.7,0.5,1.8,0.3
Cc1noc(C)c1S(=O)(=O)N(C)C[C@@H]1OCCCC[C@@H](C)Oc2ccc(NS(=O)(=O)c3ccc(Cl)cc3)cc2C(=O)N([C@H](C)CO)C[C@H]1C,-3.3,-0.9,x,-0.1
Cc1cc(C(=O)N/N=C/c2cc([N+](=O)[O-])ccc2O)c2ccccc2n1,x,x,1.1,x
COC(c1ccccc1)c1nnc(CCC(=O)N(C)CCc2ccccc2)o1 (configuration not stated),-7.3,-1.7,-3.5,43.7*
C#CCN1CCc2onc(-c3ccc(Br)cc3)c2C1=O,-0.4,-1.4,x,43.1*
COc1ccc(/C=C(\C#N)C(=O)OCC(=O)Nc2c(C)cccc2C)cc1,-1.8,x,14.1,-0.3
c1ccc(Oc2ncnc3ccccc23)cc1,-1.7,0.1,2.3,43.1*
CN(C)CCCN(C(=O)CCc1ccccc1)c1nc2ccc(F)cc2s1,x,x,-18.8,x
Cc1ccccc1Nc1n[nH]c(=S)s1,-9.5,-3.8,x,-0.4
CCOc1ccccc1-c1cc(C(=O)N/N=C/c2ccc(O)c(OC)c2)c2ccccc2n1,x,x,24.8*,x
O=C(NCc1ccc2c(c1)OCO2)c1ccc(S(=O)(=O)N2CCCCC2)cc1,x,x,15.9,x
C#CCn1c(-c2cccs2)nc2ccccc21,-3.9,2.3,-0.4,43.1*
